# Screening results: PubChem, Sanford-Burnham Center for Chemical Genomics
# A selection: hits, their analogues and other compounds. The true share with any hit is near 4.4%.
# MPTP inh: inhibitors of mitochondrial permeability transition pore | isolated mouse mitochondria, Ca2+ swelling absorbance, 30 min | inhibition, % at 10 µM | hit rate 1.4% among 360,000;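 active means inhibition of 50% or more, scaled per plate between neutral and stimulator controls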;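 further: 0% = DMSO wells given calcium and 100% = 1 mM EGTA wells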
# SENP1 inh: inhibitors of human SENP1 SUMO protease catalytic domain | Q9P0U3 | recombinant SENP1 catalytic domain, CyPet-SUMO1-YPet FRET cleavage | inhibition, % at 10 µM | hit rate 0.21% among 360,000 | AID 624204;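 active means inhibition at least 30% at 10 µM, raw YFP signal under a set limit, fluorescence ratio 0.5 to 1.5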;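 further: 0% = enzyme with DMSO and 100% = no enzyme wells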
# Target sequence (Q9P0U3 419-644 limits assumed): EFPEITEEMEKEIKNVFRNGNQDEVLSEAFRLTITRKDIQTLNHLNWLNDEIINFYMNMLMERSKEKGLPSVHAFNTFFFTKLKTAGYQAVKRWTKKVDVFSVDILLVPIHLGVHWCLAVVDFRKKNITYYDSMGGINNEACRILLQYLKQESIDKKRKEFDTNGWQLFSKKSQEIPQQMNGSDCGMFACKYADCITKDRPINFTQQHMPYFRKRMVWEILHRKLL
#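 Material – human SENP1 catalytic domain · Input – SENP1 enzyme, 20 pM final · Compound dosing – single concentration of 10 µM compound, 0.5% DMSO final · Timing – enzyme reaction for 50 min at room temperature, dark · Measured by – FRET fluorescence in CFP and YFP emission channels · Control set – no-enzyme wells low, DMSO-plus-enzyme wells high control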
# NR3A LBD binder: modulators (binders) of human NR3A ligand-binding domain; AID 1259313; Tm shift relative to glycine control, % at 25 µM; NR3A LBD differential scanning fluorimetry, Tm shift; 0% = protein alone, 100% = glycine-bound protein; hit rate 2.5% among 340,000;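 active means melting temperature shift of at least 10% of the positive control shift, at one fixed dose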
# EBI2 antag: EBI2 (human) antagonism. AID 651636. EBI2 beta-arrestin recruitment, luminescence, 7a,25-OHC stimulated. hit rate 0.81% among 360,000. inhibition, % at 5 µM; in the data active means inhibition above about 38%;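 further: enzyme fragment complementation signal reports receptor beta-arrestin coupling in cells; 0% = agonist plus DMSO wells and 100% = wells without agonist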
# Target sequence (P32249 whole entry, looked up, the tested form may be a part): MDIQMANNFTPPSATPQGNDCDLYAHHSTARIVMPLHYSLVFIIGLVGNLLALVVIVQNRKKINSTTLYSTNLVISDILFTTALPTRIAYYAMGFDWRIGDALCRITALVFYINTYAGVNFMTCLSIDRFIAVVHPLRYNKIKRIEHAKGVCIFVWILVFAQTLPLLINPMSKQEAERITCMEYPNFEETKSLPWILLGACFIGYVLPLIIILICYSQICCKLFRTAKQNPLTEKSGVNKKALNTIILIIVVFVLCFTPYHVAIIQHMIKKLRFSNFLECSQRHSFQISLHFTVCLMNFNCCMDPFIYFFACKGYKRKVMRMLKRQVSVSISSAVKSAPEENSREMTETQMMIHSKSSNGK
# Active calls of the source: *; x = no result given.
SMILES,MPTP inh,SENP1 inh,NR3A LBD binder,EBI2 antag
Cc1ccc(CNC(=S)Nc2ccc(NS(=O)(=O)c3ccc(C)cc3)cc2)cc1,2,1,23*,6
Nc1c(N2CCCC2)cc(Cl)c2nonc12,-1,61*,-3,-2
COc1ccccc1OCC(=O)N/N=C1/SCC(=O)N1Cc1ccccc1,2,0,-3,-4
Cc1ccc(NC(=O)C2C(c3ccccc3)C=CC(c3ccccc3)C2C(=O)O)cc1 (stereo not drawn),-1,1,-6,6
O=C(NCc1ccc(Cl)cc1)C1CCN(C(=O)c2ccco2)CC1,-1,3,-1,-3
Oc1ccc(N=Nc2ccc3ccccc3c2)cc1,5,2,24*,20
O=C(Nc1cccc(Cl)c1)c1csc(COCCO)n1,1,-2,x,2
CN(Cc1ccccc1)C(=O)COC(=O)c1ccccc1SCC(=O)N1CCCC1,-2,1,-2,4
CCOC(=O)c1ccc(-c2c(-c3ccccc3OC)oc3ccccc23)cc1F,2,2,1,0
CC(=O)C1C=CC(C)(C(=O)O)C2C=C(C)C(=O)C(C)(O)C12 (stereo not drawn),0,4,-1,-10
CCCCCN(C(=O)CCC(=O)OC(C)C(=O)Nc1cccc(C#N)c1)c1c(N)n(CCCC)c(=O)[nH]c1=O (stereo not drawn),-2,0,18*,-3
CC(C)NC(=O)COC(=O)C1CSC2(c3ccc(Br)cc3)CCC(=O)N12 (stereo not drawn),-3,-1,-1,-7
CCOC(=O)c1sc(-c2ccccc2)cc1N,4,0,-33,22
Cc1cccc(OCCNC(=S)NC(=O)c2cncc(Br)c2)c1,1,2,10*,-2
O=C(Nc1ccccc1C(=O)O)c1ccc(NC(=O)c2ccc(Br)o2)cc1,-3,1,13*,-8
CCS(=O)(=O)N1Cc2ccccc2CC1C(=O)Nc1nc2ccccc2[nH]1 (stereo not drawn),1,-3,1,1
O=C(N/N=C/c1cccc(C(F)(F)F)c1)c1ccc(O)cc1,-1,2,7,1
Cc1ccc(S(=O)(=O)N(CCC(=O)O)c2ccccc2)cc1,1,1,15*,-11
N/C(=N\c1nc2ccccc2o1)NC(=O)/C=C/c1ccccc1,0,-2,22*,18
CCOc1ccc(C(=O)NC(=S)Nc2ccc(NC(=O)c3ccco3)cc2)cc1[N+](=O)[O-],2,3,41*,-6
COc1cc(C(=O)NCc2nc(C)cs2)ccc1OC1CCN(C(C)=O)CC1,-1,1,12*,-6
CSc1nc(-c2ccc(Cl)cc2)c(C#N)c(=O)[nH]1,16,-4,38*,-8
CC(C)n1ncc2c(C(=O)N3CCN(c4ccc(F)cc4)CC3)cc(-c3ccccc3)nc21,1,1,-2,2
CC(N)c1csc(Nc2ccc(S(C)(=O)=O)cc2)n1 (stereo not drawn),-1,1,x,-3
COc1ccc(Oc2c(-c3ccc(O)cc3O)n[nH]c2C)cc1,6,3,10,17
SMILES,MPTP inh,SENP1 inh,NR3A LBD binder,EBI2 antag
O=S(=O)(c1ccc(F)cc1)N1CCn2c(nc3ccccc32)C1,-2,-1,14*,-17
CC#CC#Cc1cccc(=O)o1,1,-1,3,-7
CC1(c2ccc3ccccc3c2)NC(=O)N(CC(=O)NCC(C)(C)N2CCOCC2)C1=O (stereo not drawn),-3,0,17*,-1
COc1ccc2ccccc2c1C=NN1CCCCC1,2,3,x,5
CSc1ccc(/C=C/C(=O)c2ccc(O)cc2)cc1,14,-39,11*,29
C=C(CN(C)C)C(=O)c1ccc(C)cc1C,-2,-1,14*,10
Cc1ccc(S(=O)(=O)ON2C(=O)c3ccccc3C2=O)c(C)c1,-7,1,22*,4
CCOC(=O)/C(=C/c1ccc(OC(F)F)cc1)C1=Nn2c(nnc2-c2ccc(Cl)cc2)SC1,-1,0,0,48*
CCc1ccc(OCC(=O)OCC(=O)NCCNC(=O)COC(=O)COc2ccc(CC)cc2)cc1,0,-1,0,6
CC(=O)Nc1ccc(S(=O)(=O)Nc2nc3ccccc3nc2Nc2ccc(C(=O)O)c(O)c2)cc1,0,5,24*,-11
C=CC1=C2C=C(C3CC3)N(CCCN(CC)CC)C=C2C(=O)C(C)(OC(=O)c2ccco2)C1=O (stereo not drawn),0,-43,-3,-13
Cc1[nH][nH]c(=O)c1C(c1cc([N+](=O)[O-])ccc1O)c1c(C)[nH][nH]c1=O,1,2,10*,1
COc1ccccc1NC(=O)c1ccc(NS(=O)(=O)c2cccc3cccnc23)cc1,-18,3,18*,-1
COC(=O)[C@H](C)N(Cc1ccc(Cl)c(Cl)c1)S(=O)(=O)CCN1CCN(c2ccccc2)CC1,0,0,-7,11
Cc1ccc(/C=N/NC(=O)c2cccc(S(=O)(=O)Nc3ccccc3Cl)c2)o1,-2,2,-2,6
CCOC(=O)c1ccc(NC(=O)c2nc[nH]c2C(=O)NCCNC(=O)c2[nH]cnc2C(=O)Nc2ccc(C(=O)OCC)cc2)cc1,5,9,15*,-12
Cc1cc(C(=O)NC2CC(C)(C)Cc3c2cnn3-c2cccc(F)c2)nn1C (stereo not drawn),0,0,12*,-3
CCCCCCn1c(=O)n2n(c1=O)[C@@H]1CN(S(=O)(=O)c3ccc(C)cc3)C[C@]1(O)[C@@H](OC(=O)NCc1ccc(OC)c(OC)c1)C2,-1,1,x,1
Cc1nc(Cl)c(C(=O)Nc2cccc(F)c2)c(C)c1Cl,2,-1,0,-4
COc1ccccc1/C=C(\NC(=O)c1ccc(OC)c(OC)c1)C(=O)Nc1cc([N+](=O)[O-])ccc1C,3,-56,-1,10
COc1cccc(Nc2nc3ccc(OC)cc3s2)c1,-6,-1,29*,0
Cc1c(/C=N/NC(=O)c2sc3ccccc3c2Cl)cnn1C,-3,3,-2,-10
O=C(Nc1nc(-c2cccs2)cs1)c1cccc(S(=O)(=O)N2CCCCC2)c1,1,-5,10*,11
Cc1n[nH]c(C)c1S(=O)(=O)N1CCC(C(=O)O)CC1,2,-1,-1,-10
COc1ccccc1NC(=O)Nc1nc(CC(=O)Nc2cccc(F)c2)cs1,1,0,28*,11
SMILES,MPTP inh,SENP1 inh,NR3A LBD binder,EBI2 antag
CCOC(=O)C1=C(N)Oc2cc(O)ccc2C1c1cccc(Cl)c1 (stereo not drawn),4,-62,13*,12
CCOc1ccc(Br)cc1S(=O)(=O)Nc1ccc(Cl)c(S(=O)(=O)N(CC)c2ccccc2)c1,7,0,13*,-6
CC1CCCC(NC(=O)CSc2nncs2)C1C (stereo not drawn),-1,1,1,9
CN(C(=O)Cn1cnc2sccc2c1=O)C1CCCCC1,7,-5,1,-5
CC(C)Oc1ccc(C2CC(=O)N(c3cccc(/C=C/C(=O)O)c3)C2=O)cc1 (stereo not drawn),-1,2,-1,7
Cc1ccc(C(C(=O)NCc2ccco2)N(C(=O)CNC(=O)c2cccs2)c2c(C)cc(C)cc2C)cc1 (stereo not drawn),0,3,-6,10
CCOC(=O)C1(Cc2cccc(OC)c2)CCCN(C(=O)CCN2CCCO2)C1 (stereo not drawn),1,1,0,-15
CC1(C)C(=O)OC(c2ccc([N+](=O)[O-])cc2)C(C)(C)C1=O (stereo not drawn),3,1,3,-6
C=CCNC(=O)c1ccc(-c2nc(-c3ccc(Cl)c(Cl)c3)cs2)cc1,2,0,31*,12
CCOc1ccc(-n2nc3ccc(NC(=O)c4ccc5c(c4)OCCO5)cc3n2)cc1,3,-3,19*,29
